The target in data set [1] is T1, Thymidine kinase (Human herpesvirus 2, UniProt Q6L709).
T1 sequence (Q6L709 whole entry): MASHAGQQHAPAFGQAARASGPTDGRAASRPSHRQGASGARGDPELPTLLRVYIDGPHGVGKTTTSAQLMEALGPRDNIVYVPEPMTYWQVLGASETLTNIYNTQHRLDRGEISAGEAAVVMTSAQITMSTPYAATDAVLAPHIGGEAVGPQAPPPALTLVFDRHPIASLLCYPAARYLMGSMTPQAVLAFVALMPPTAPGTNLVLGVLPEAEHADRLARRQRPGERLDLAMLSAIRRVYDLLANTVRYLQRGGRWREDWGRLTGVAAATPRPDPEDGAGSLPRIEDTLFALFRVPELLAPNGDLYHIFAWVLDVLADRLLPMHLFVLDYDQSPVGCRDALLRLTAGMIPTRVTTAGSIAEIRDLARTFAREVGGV
Nature of the data set: Inhibition of HSV-2 thymidine kinase, 2 uM [3H]thymidine and ATP as phosphate donor. Also on record: species or system Human alphaherpesvirus 2. An outline of the steps:
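TK purified by affinity column from HSV2-infected HeLa cells. Activity measured by DE-81 filter binding as phosphorylation of limiting 2 µM [3H]TdR with ATP as phosphate donor. Inhibitors were diluted from DMSO stocks, with matching DMSO in controls.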

The target of data set [2] is T2, Thymidine kinase (Human alphaherpesvirus 1, UniProt Q9QNF7).
T2 sequence (Q9QNF7 whole entry): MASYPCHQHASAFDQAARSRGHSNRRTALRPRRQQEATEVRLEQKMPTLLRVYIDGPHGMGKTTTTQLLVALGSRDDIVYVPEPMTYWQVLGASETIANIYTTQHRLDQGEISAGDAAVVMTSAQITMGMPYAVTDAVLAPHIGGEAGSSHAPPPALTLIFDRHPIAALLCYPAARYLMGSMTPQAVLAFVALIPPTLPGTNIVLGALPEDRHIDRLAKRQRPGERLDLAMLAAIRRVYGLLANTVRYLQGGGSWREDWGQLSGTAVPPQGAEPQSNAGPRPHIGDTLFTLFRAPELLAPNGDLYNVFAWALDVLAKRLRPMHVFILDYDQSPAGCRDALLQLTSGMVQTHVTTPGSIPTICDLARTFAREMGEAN
Nature of the data set: Inhibition of HSV-1 thymidine kinase, 1 uM [3H]thymidine and ATP as phosphate donor.

For data set [3], the system named is Mus musculus. Description: Plasma concentration at time-0 was measured in mice at 100 mg/kg after intraperitoneal administration with 90% DMSO as vehicle. As to conditions: in vivo, ip, read-out: Co. More on the design: dose 100 mg/kg, route intraperitoneal. The format is ADME, organism-based. An outline of the steps:
(§1)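 Male CD-1 mice (~25 g) received 100 mg/kg ip as a solution in saline pH 11.4 or 90% DMSO. Plasma was collected at intervals after decapitation, diluted 10-fold and stored at −21 °C. Drug was measured by C8 reverse-phase HPLC with UV at 275 nm against spiked-plasma standards (0.11–56 µM). C0 and ke came from least-squares regression of the terminal log-linear phase; t1/2 = ln2/ke.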

Data set [4] in a line: Volume of distribution in mice plasma was determined at 40 mg/kg after intravenous administration with 90% DMSO as vehicle. The note with it: mouse. Also on record: dose 40 mg/kg, route intravenous. It counts as ADME, organism-based. An outline of the steps:
(§2)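 Male CD-1 mice (~25 g) received 40 mg/kg iv via the tail vein, dissolved at 10 mg/mL in saline pH 11.4 or 90% aqueous DMSO. Blood was taken at intervals after decapitation, and plasma was diluted 10-fold. Drug was quantified by C8 reverse-phase HPLC with UV at 275 nm. C0 and ke came from a log-linear fit of all points; t1/2 = ln2/ke and Vd = dose/C0.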

Data set [5] in a line: Half life in mice plasma was determined at 40 mg/kg after intravenous administration with 90% DMSO as vehicle. The format is ADME, organism-based. More on the design: dose 40 mg/kg, route intravenous. The note with it: mouse. An outline of the steps:
as §2

For data set [6], the system named is Mus musculus. Nature of the data set: Plasma concentration at time-0 was measured in mice at 40 mg/kg after intravenous administration with 90% DMSO as vehicle. The format is ADME, organism-based. More on the design: dose 40 mg/kg, route intravenous. As to conditions: in vivo, read-out: Co. An outline of the steps: as §2
The test system of data set [7] is Mus musculus. Nature of the data set: Plasma concentration at time-0 was measured in mice at 100 mg/kg after intraperitoneal administration with saline(pH=11.4) as vehicle. More on the design: dose 100 mg/kg, route intraperitoneal. As to conditions: in vivo, ip, pH 11.4, 100 mg/kg, read-out: Co. It counts as ADME, organism-based. An outline of the steps:
as §1

A short description of data set [8]: Volume of distribution in mice plasma was determined at 40 mg/kg after intravenous administration with saline(pH=11.4) as vehicle. More on the design: dose 40 mg/kg, route intravenous. It counts as ADME, organism-based. The note with it: mouse. An outline of the steps:
as §2

Data set [9] in a line: Half life in mice plasma was determined at 40 mg/kg after intravenous administration with saline(pH=11.4) as vehicle. It counts as ADME, organism-based. As to conditions: mouse. Also on record: dose 40 mg/kg, route intravenous. The essentials:
as §2

Data set [10] is described as follows: Half life in mice plasma was determined at 100 mg/kg after intraperitoneal administration with saline(pH=11.4) as vehicle. Also on record: dose 100 mg/kg, route intraperitoneal. It counts as ADME, organism-based. The note with it: mouse, ip. The essentials:
as §1

Data set [11] has as its system Mus musculus. Nature of the data set: Plasma concentration at time-0 was measured in mice at 40 mg/kg after intravenous administration with saline(pH=11.4) as vehicle. The format is ADME, organism-based. Also on record: dose 40 mg/kg, route intravenous. As to conditions: in vivo, pH 11.4, 40 mg/kg, read-out: Co. An outline of the steps:
as §2

Data set [12] relates to Mus musculus. Description: Plasma concentration at time-0 was measured in mice at 100 mg/kg after intraperitoneal administration with 90% DMSO as vehicle. The note with it: in vivo, ip, read-out: Co.
Data set [13] in a line: Half life in mice plasma was determined at 100 mg/kg after intraperitoneal administration with 90% DMSO as vehicle. As to conditions: mouse, ip.

The results in this text go back to ChEMBL document CHEMBL1128343, “Synthesis, properties, and pharmacokinetic studies of N2-phenylguanine derivatives as inhibitors of herpes simplex virus thymidine kinases” (J Med Chem, 1995).

As a reminder, the IC50 is the concentration that gives 50% inhibition. Read a high IC50 as a need for much substance. The Vd is the apparent volume that relates the amount in the body to the concentration in plasma or blood. Usually half-life stands for the time in which the quantity being followed falls by half. Read a high half-life as slow loss.

Take `OCCn1cnc2c(O)nc(Nc3cccc(C(F)(F)F)c3)nc21`: the half-maximal inhibitory concentration (IC50) in [1] is 20400 nM; in [2], 4700 nM.
Turning to `O=c1[nH]c(Nc2cccc(C(Cl)C(F)(F)Cl)c2)nc2nc[nH]c12` (stereo unspecified), the half-inhibitory concentration (IC50) in data set [1] stood at 470 nM; in data set [2] it was 650 nM.
On to `O=C(O)Cn1cnc2c(=O)[nH]c(Nc3ccccc3)nc21`, for which the IC50 in data set [1] stood at 9800 nM; in data set [2], 12400 nM.
In the same order, the values of `COCCn1cnc2c(=O)[nH]c(Nc3ccccc3)nc21` are 2700 nM and 610 nM.
For the compound `O=c1[nH]c(Nc2cccc(C(Cl)=C(Cl)Cl)c2)nc2[nH]cnc12`, the IC50 in [1] and in data set [2] was 70000 nM throughout.
As to `O=c1[nH]c(Nc2ccccc2)nc2c1ncn2CC(O)CO` (stereo unspecified), the IC50 amounted to 3500 nM in data set [1] and 1700 nM in [2].
As to `O=c1[nH]c(Nc2ccccc2)nc2c1ncn2CCCCO`, the concentration came to 30.5 µM in [3] and 49.5 µM in data set [6]. In data set [4], this compound displayed a Vd of 2.7 L/kg. The same compound gave a half-life in data set [5] of 14 min.
As for `O=C1N=C(Nc2ccccc2)N=C2C1N=CN2[C@H]1C[C@H](O)[C@@H](CO)O1` (stereo partly specified), the values for the concentration in [7] and in data set [11] were 11.7 µM and 174 µM, respectively. Besides, the volume of distribution (Vd) in data set [8] is 0.4 L/kg. Further, the results for the half-life in [9] and in data set [10] were 7.5 min and 60 min, respectively.
For the compound `O=c1[nH]c(Nc2cccc(OC(F)(F)F)c2)nc2nc[nH]c12`, the 50% inhibitory concentration (IC50) in data set [1] worked out at 6300 nM; in data set [2], 2300 nM.
On to `O=c1[nH]c(Nc2ccccc2)nc2c1ncn2CCO`, for which the distribution volume (Vd) in [4] amounted to 3.3 L/kg. Besides, the concentration in data set [12] was 100 µM; in data set [6], 44.7 µM. For the same compound, the results for the half-life in data set [5] and in data set [13] were 15 min and 21 min, respectively.
With `O=C1N=C(Nc2cccc(C(F)(F)F)c2)N=C2C1N=CN2[C@H]1C[C@H](O)[C@@H](CO)O1` (stereo partly specified), the IC50 in [1] turned out to be 2000 nM; in [2], 4000 nM.
In the same order, the values of `O=c1[nH]c(Nc2ccccc2)nc2c1ncn2CC(O)CSCCO` (stereo unspecified) are 1600 nM and 1600 nM.
For `O=c1[nH]c(Nc2cccc(C(F)(F)F)c2)nc2nc[nH]c12`, the figures for the concentration in data set [7] and in data set [11] were 10.2 µM and 54.2 µM, respectively. The compound also showed a Vd in data set [8] of 3 L/kg. Moreover, in [9], the half-life came to 25 min.
In the case of `O=c1[nH]c(Nc2cccc(CC(F)(F)F)c2)nc2nc[nH]c12`, the IC50 in [1] came to 1000 nM; in [2], 450 nM.
In the same order, the values of `O=c1[nH]c(Nc2cccc(C(F)F)c2)nc2nc[nH]c12` are 3900 nM and 2800 nM.
The compound `C=CCn1cnc2c(=O)[nH]c(Nc3ccccc3)nc21` came in with an IC50 in data set [1] of 180 nM.
